The source made the active and inactive calls.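 The calls were made as follows, unless noted: active = fluorescence slope higher than the sample average by over 3 SD (cut at about -0.22 in these data, passing the limit was not always enough); inactive = the rest.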
Assays:
[1] = inhibitors of TNFa-induced NFkB p65 translocation, primary screen, imaging, HUVEC, MLSMR starter and 10KST1 sets (AID 438;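 active = inhibition above 20% together with a positive visual image hit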;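 also: compound added about 3h40 before a 20 min TNFalpha stimulation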;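 as to inhibition: signal is the nuclear over cytoplasmic p65 intensity ratio per well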); details: HUVEC TNFa-induced p65 nuclear translocation; cell count: measured here: nuclei count (cytotoxicity indicator), at 2.08 µM; inhibition: at 2 µM, stronger effect = higher value, 0% TNFa-plus-vehicle, 100% no-TNFa wells
[2] = reduction of polyQ htt aggregates in cells – imaging, exon1htt(103Q)mCFP cells, high-content imaging, primary screen (AID 483;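 active = visual image review flags a hit and inhibition of aggregation exceeds 20%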;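 also: compound exposure lasted 3 days before fixation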;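 as to nuclei count: percent of the per-plate median nuclei count of sample wells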); details: exon1htt(103Q)mCFP cell line, aggregate imaging, at 2 µM; inhibition of aggregation: stronger effect = higher value; nuclei count: measured here: cell count, toxicity
[3] = endothelial E-selectin expression blockers – imaging, HUVEC, immunofluorescence, MLSMR starter and 10KST1 sets, primary screen (AID 487;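 active = visually confirmed hit in the image check and inhibition above 20%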;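 as to inhibition: signal is fraction of cell area covered by stained E-selectin grains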;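 as to nuclei count: 100% = median nuclei count of all wells on the same plate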); details: HUVEC TNFalpha-induced E-selectin immunofluorescence imaging, at 2 µM; inhibition: stronger effect = higher value; nuclei count: measured here: cell number, toxicity
[4] = molecular target: Voltage-gated potassium channel subunit beta-2 (Rattus norvegicus) (UniProt P62483); assay: inhibitors of rat Kvbeta2 reductase activity – biochemical, NADPH fluorescence, primary screen (AID 622); details: recombinant KvBeta, 4-cyanobenzaldehyde reduction, at 10 µM, stronger effect = higher value;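 also: slope of raw intensity against log time taken from 70 to 1610 s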
[5] = molecular target: Voltage-gated potassium channel subunit beta-2 (Rattus norvegicus) (UniProt P62483); assay: enhancers of rat Kvbeta2 NADPH turnover – biochemical, NADPH fluorescence, primary screen (AID 623;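 active = NADPH fluorescence slope more negative than the mean of all samples by about 3 SD, 99.7% confidence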;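 also: fluorescence intensity change per second fitted from 20 to 320 s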); details: Recombinant KvBeta, NADPH fluorescence decrease slope, 10 min; at 10 µM; stronger effect = lower value
[6] = molecular target: Muscarinic acetylcholine receptor M4 (Homo sapiens) (UniProt P08173); assay: M4-linked GIRK flux change, two-sided – cell-based, HEK293 M4/GIRK, thallium flux, BTC-AM, M4 allosteric agonist project, primary screen (AID 625;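 active = fluorescence slope after compound addition differing from the mean of all tested samples at 99.7% confidence, mostly higher but some lower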;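 also: thallium influx through GIRK channels coupled to M4 in HEK293 cells with BTC-AM dye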); details: at 10 µM, actives lie on both sides
In short: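 assay system = HEK293 cells with M4 receptor and GIRK channels | medium = pH 7.3 thallium assay buffer | doses = 10 µM final, single point | timing = cells overnight at 37 °C, BTC-AM loading 1 h, reads 2 min total | signal = BTC-AM fluorescence, 1 Hz kinetic reads | read-out = post-addition slope, 15–24 s, of baseline-normalized fluorescence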

[7] = blockers of RIG-like receptor reporter activation – cell-based, Sendai virus stimulus, luciferase, 10K MLSCN set, TLR/RLR signaling modifier project, primary screen (AID 602276;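 active = inhibition at or above 50% at 10 µM; inactive = inhibition below 50%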;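 also: firefly luciferase from ISG56 promoter only with Renilla not read in this screen; 0% = Sendai virus plus DMSO and 100% = medium plus DMSO without virus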); details: HEK293 RL24 IRF3 luciferase reporter, at 10 µM, stronger effect = higher value
[8] = TLR3 IRF3 reporter activation blockers – cell-based, poly I:C stimulus, luciferase, 10K MLSCN set, primary screen (AID 602277;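 active = inhibition of the reporter signal at or above 50%; inactive = inhibition below 50%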); details: HEK293-TLR3 RL24 IRF3 luciferase reporter, at 10 µM, stronger effect = higher value

Muscarinic acetylcholine receptor M4 (Homo sapiens), sequence (P08173 whole entry, looked up): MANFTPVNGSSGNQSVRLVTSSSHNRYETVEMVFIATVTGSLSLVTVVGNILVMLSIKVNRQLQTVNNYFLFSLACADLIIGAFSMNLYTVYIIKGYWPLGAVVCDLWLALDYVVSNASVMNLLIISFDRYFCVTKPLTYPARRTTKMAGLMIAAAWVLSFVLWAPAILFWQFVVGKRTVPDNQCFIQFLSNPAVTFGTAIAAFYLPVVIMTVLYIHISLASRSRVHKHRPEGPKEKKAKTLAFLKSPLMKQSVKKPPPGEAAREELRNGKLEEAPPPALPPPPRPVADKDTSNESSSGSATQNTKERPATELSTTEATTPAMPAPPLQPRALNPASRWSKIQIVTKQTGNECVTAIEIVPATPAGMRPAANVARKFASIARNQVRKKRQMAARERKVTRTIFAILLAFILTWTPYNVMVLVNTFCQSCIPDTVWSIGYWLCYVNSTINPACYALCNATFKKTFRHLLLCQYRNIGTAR
Voltage-gated potassium channel subunit beta-2 (Rattus norvegicus), sequence (P62483 whole entry, looked up): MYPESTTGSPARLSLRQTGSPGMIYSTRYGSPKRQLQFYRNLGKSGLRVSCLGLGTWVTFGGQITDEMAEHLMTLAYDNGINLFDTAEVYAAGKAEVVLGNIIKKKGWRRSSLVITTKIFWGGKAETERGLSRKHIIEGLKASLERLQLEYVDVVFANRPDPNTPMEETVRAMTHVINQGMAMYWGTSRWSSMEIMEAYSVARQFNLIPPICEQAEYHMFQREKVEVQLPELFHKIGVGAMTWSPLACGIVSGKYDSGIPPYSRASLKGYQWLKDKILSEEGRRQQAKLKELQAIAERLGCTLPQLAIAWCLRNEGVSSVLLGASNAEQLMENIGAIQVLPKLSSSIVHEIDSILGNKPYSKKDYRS

With `CC(c1ccco1)N(C(=O)c1ccc(S(=O)(=O)N2CCCCC2)cc1)c1ccccn1` (stereo not drawn) the cell count [1] was 265, the inhibition [1] was 18.1% (inactive) and the inhibition of aggregation [2] was 13.8% (inactive). For the same molecule, the nuclei count [2] was 109%, the inhibition [3] was -32.7% (inactive) and the nuclei count [3] was 105%. The fluorescence slope [4] was -0.506 (inactive), the NADPH fluorescence slope [5] was -0.000211 (active) and the fluorescence slope [6] was 0.0101 (inactive). The inhibition [7] was 6.94% (inactive) and the inhibition [8] was 8.51% (inactive).
With `CCCN1CCN(CCCNC(=O)Cn2nc(-c3ccc(Cl)cc3)ccc2=O)CC1` the cell count [1] was 514, the inhibition [1] was 13.6% (inactive) and the inhibition of aggregation [2] was 0.1% (inactive). For the same molecule, the nuclei count [2] was 106%, the inhibition [3] was -205% (inactive) and the nuclei count [3] was 131%. The fluorescence slope [4] was -0.552 (inactive), the NADPH fluorescence slope [5] was -8.1e-05 (inactive) and the fluorescence slope [6] was 0.00614 (inactive). For the same molecule, the inhibition [7] was 9.94% (inactive) and the inhibition [8] was 11.9% (inactive).
With `CCc1ccccc1NC(=O)CSc1nc2n[nH]c(C)c2c(=N)n1-c1ccc(OC)cc1` the cell count [1] was 453, the inhibition [1] was 17.4% (inactive) and the inhibition of aggregation [2] was -1.3% (inactive). The nuclei count [2] was 104%, the inhibition [3] was 41.3% (inactive) and the nuclei count [3] was 103%. For the same molecule, the fluorescence slope [4] was -0.47 (inactive), the NADPH fluorescence slope [5] was -4.8e-05 (inactive) and the fluorescence slope [6] was 0.00766 (inactive). For the same molecule, the inhibition [7] was 15.1% (inactive) and the inhibition [8] was 20.3% (inactive).
In the case of `CCn1ncc(C2=NOC(C(=O)NCc3ccccc3)C2)c1C` (stereo not drawn), the cell count [1] is reported as 309, the inhibition [1] is reported as -20.8% (inactive) and the inhibition of aggregation [2] is reported as -64.1% (inactive). The nuclei count [2] was 2.2%, the inhibition [3] was -53.2% (inactive) and the nuclei count [3] was 105%. For the same molecule, the fluorescence slope [4] was -0.446 (inactive), the NADPH fluorescence slope [5] was 3.3e-05 (inactive) and the fluorescence slope [6] was 0.00637 (inactive). For the same molecule, the inhibition [7] was 17.4% (inactive) and the inhibition [8] was 73.3% (active).
In the case of `Cc1ccc(-c2cc(C(=O)Nc3cc(C)ccc3C)[nH]n2)c(O)c1`, the cell count [1] is reported as 390, the inhibition [1] is reported as -4.3% (inactive) and the inhibition of aggregation [2] is reported as 3.8% (inactive). The nuclei count [2] was 120%, the inhibition [3] was -50.5% (inactive) and the nuclei count [3] was 144%. The fluorescence slope [4] was -0.362 (inactive), the NADPH fluorescence slope [5] was 2.9e-05 (inactive) and the fluorescence slope [6] was 0.00727 (inactive). For the same molecule, the inhibition [7] was -2.53% (inactive) and the inhibition [8] was -27.3% (inactive).
For `O=c1oc2ccccc2n1CCc1ccccc1`, the cell count [1] was 470, the inhibition [1] was -4.6% (inactive) and the inhibition of aggregation [2] was 0% (inactive). For the same molecule, the nuclei count [2] was 88.3%, the inhibition [3] was -76.9% (inactive) and the nuclei count [3] was 238%. The fluorescence slope [4] was -0.522 (inactive), the NADPH fluorescence slope [5] was -0.000209 (inactive) and the fluorescence slope [6] was 0.00443 (inactive). For the same molecule, the inhibition [7] was -4.32% (inactive) and the inhibition [8] was -4.85% (inactive).
With `CCOCCCNC(=O)C1CCC(=O)N1CCc1ccccc1` (stereo not drawn) the cell count [1] was 237, the inhibition [1] was 2.7% (inactive) and the inhibition of aggregation [2] was 1.1% (inactive). For the same molecule, the nuclei count [2] was 92.5%, the inhibition [3] was -20% (inactive) and the nuclei count [3] was 95.1%. The fluorescence slope [4] was -0.568 (inactive), the NADPH fluorescence slope [5] was -6.9e-06 (inactive) and the fluorescence slope [6] was 0.00522 (inactive). For the same molecule, the inhibition [7] was 5.67% (inactive) and the inhibition [8] was 12.9% (inactive).
In the case of `CSc1nnc(-c2nnc(SC)n2-c2ccccc2)n1-c1ccccc1`, the cell count [1] is reported as 879, the inhibition [1] is reported as -9.3% (inactive) and the inhibition of aggregation [2] is reported as -8% (inactive). For the same molecule, the nuclei count [2] was 109%, the inhibition [3] was -143% (inactive) and the nuclei count [3] was 123%. For the same molecule, the fluorescence slope [4] was -0.532 (inactive), the NADPH fluorescence slope [5] was -2.1e-05 (inactive) and the fluorescence slope [6] was 0.00464 (inactive). The inhibition [7] was 9.27% (inactive) and the inhibition [8] was 27.2% (inactive).
In the case of `COc1ccc(CN2CC(C(=O)NCCCOC(C)C)CC2=O)cc1` (stereo not drawn), the cell count [1] is reported as 766, the inhibition [1] is reported as -12.7% (inactive) and the inhibition of aggregation [2] is reported as -17.1% (inactive). The nuclei count [2] was 102%, the inhibition [3] was -63.4% (inactive) and the nuclei count [3] was 122%. The fluorescence slope [4] was -0.522 (inactive), the NADPH fluorescence slope [5] was -6.3e-05 (inactive) and the fluorescence slope [6] was 0.00604 (inactive). For the same molecule, the inhibition [7] was -10% (inactive) and the inhibition [8] was -6.2% (inactive).
For `CCOC(=O)c1ccccc1NC(=O)Cn1cnc2c(cnn2-c2ccc(OC)cc2)c1=O`, the cell count [1] was 705, the inhibition [1] was -25.5% (inactive) and the inhibition of aggregation [2] was -6.3% (inactive). For the same molecule, the nuclei count [2] was 108%, the inhibition [3] was -0.4% (inactive) and the nuclei count [3] was 101%. The fluorescence slope [4] was -0.237 (inactive), the NADPH fluorescence slope [5] was -4.6e-06 (inactive) and the fluorescence slope [6] was 0.0067 (inactive). For the same molecule, the inhibition [7] was 10.8% (inactive) and the inhibition [8] was 22.8% (inactive).
With `Cc1c(C(=O)NCc2cccnc2)sc2ncn(CC(=O)N3CCCCC3C)c(=O)c12` (stereo not drawn) the cell count [1] was 477, the inhibition [1] was -7% (inactive) and the inhibition of aggregation [2] was -3.4% (inactive). For the same molecule, the nuclei count [2] was 89.7%, the inhibition [3] was -51.3% (inactive) and the nuclei count [3] was 70.3%. The fluorescence slope [4] was -0.555 (inactive), the NADPH fluorescence slope [5] was -1.4e-05 (inactive) and the fluorescence slope [6] was 0.00535 (inactive). The inhibition [7] was 18.5% (inactive) and the inhibition [8] was 23.8% (inactive).
With `CC(=O)N1C(=O)C2(C(C#N)=C(N)Oc3cc(C)oc(=O)c32)c2ccccc21` (stereo not drawn) the cell count [1] was 438, the inhibition [1] was 3.8% (inactive) and the inhibition of aggregation [2] was -2.1% (inactive). The nuclei count [2] was 108%, the inhibition [3] was -54.5% (inactive) and the nuclei count [3] was 110%. The fluorescence slope [4] was -0.511 (inactive), the NADPH fluorescence slope [5] was -0.00027 (inactive) and the fluorescence slope [6] was 0.00547 (inactive). The inhibition [7] was -9.7% (inactive) and the inhibition [8] was -6.69% (inactive).
In the case of `CCOC(=O)CSc1nnc(-c2cccnc2)n1Cc1ccccc1`, the cell count [1] is reported as 568, the inhibition [1] is reported as 16.6% (inactive) and the inhibition of aggregation [2] is reported as 10.1% (inactive). The nuclei count [2] was 97.1%, the inhibition [3] was -105% (inactive) and the nuclei count [3] was 158%. The fluorescence slope [4] was -0.576 (inactive), the NADPH fluorescence slope [5] was 1.1e-05 (inactive) and the fluorescence slope [6] was 0.00573 (inactive). The inhibition [7] was -4.13% (inactive) and the inhibition [8] was 1.14% (inactive).
For `O=C(c1ccc(S(=O)(=O)N2CCOCC2)cc1)N1CCc2ccccc2C1`, the cell count [1] was 401, the inhibition [1] was -1% (inactive) and the inhibition of aggregation [2] was -27.5% (inactive). For the same molecule, the nuclei count [2] was 103%, the inhibition [3] was -103% (inactive) and the nuclei count [3] was 118%. For the same molecule, the fluorescence slope [4] was -0.469 (inactive), the NADPH fluorescence slope [5] was -1.3e-05 (inactive) and the fluorescence slope [6] was 0.00485 (inactive). The inhibition [7] was 25.2% (inactive) and the inhibition [8] was 18.8% (inactive).
For `CC(C)N(C=O)C1(C(=O)NC2CCCCC2)CCCCC1`, the cell count [1] was 584, the inhibition [1] was -6.3% (inactive) and the inhibition of aggregation [2] was 15.2% (inactive). The nuclei count [2] was 114%, the inhibition [3] was -9.4% (inactive) and the nuclei count [3] was 113%. The fluorescence slope [4] was -0.551 (inactive), the NADPH fluorescence slope [5] was -4.6e-06 (inactive) and the fluorescence slope [6] was 0.00567 (inactive). The inhibition [7] was 10.2% (inactive) and the inhibition [8] was 13.5% (inactive).
With `Cc1ccc(S(=O)(=O)N2CCOCC2)cc1C(=O)Nc1ccccn1` the cell count [1] was 542, the inhibition [1] was -49% (inactive) and the inhibition of aggregation [2] was -23.1% (inactive). The nuclei count [2] was 106%, the inhibition [3] was -75.1% (inactive) and the nuclei count [3] was 111%. For the same molecule, the fluorescence slope [4] was -0.346 (inactive), the NADPH fluorescence slope [5] was -3.9e-05 (inactive) and the fluorescence slope [6] was 0.00587 (inactive). The inhibition [7] was 7.52% (inactive) and the inhibition [8] was 12% (inactive).
In the case of `CCC1C(=O)n2nc(-c3ccccc3)cc2N=C1C` (stereo not drawn), the cell count [1] is reported as 330, the inhibition [1] is reported as 0% (inactive) and the inhibition of aggregation [2] is reported as -7.3% (inactive). The nuclei count [2] was 102%, the inhibition [3] was -4.1% (inactive) and the nuclei count [3] was 114%. The fluorescence slope [4] was -0.506 (inactive), the NADPH fluorescence slope [5] was -4.6e-05 (inactive) and the fluorescence slope [6] was 0.006 (inactive). For the same molecule, the inhibition [7] was -22% (inactive) and the inhibition [8] was -37% (inactive).
With `CCN(C(=O)Cc1c(C(=O)O)[nH]c2ccccc12)c1cc(OC)ccc1OC` the cell count [1] was 439, the inhibition [1] was -5.2% (inactive) and the inhibition of aggregation [2] was -10% (inactive). The nuclei count [2] was 120%, the inhibition [3] was -36% (inactive) and the nuclei count [3] was 143%. For the same molecule, the fluorescence slope [4] was -0.286 (inactive), the NADPH fluorescence slope [5] was -4e-05 (inactive) and the fluorescence slope [6] was 0.00689 (inactive). For the same molecule, the inhibition [7] was 13.8% (inactive) and the inhibition [8] was 24.5% (inactive).
